The target in assay [1] is T1, fMet-Leu-Phe receptor (Homo sapiens, UniProt P21462).
T1 sequence (P21462 whole entry): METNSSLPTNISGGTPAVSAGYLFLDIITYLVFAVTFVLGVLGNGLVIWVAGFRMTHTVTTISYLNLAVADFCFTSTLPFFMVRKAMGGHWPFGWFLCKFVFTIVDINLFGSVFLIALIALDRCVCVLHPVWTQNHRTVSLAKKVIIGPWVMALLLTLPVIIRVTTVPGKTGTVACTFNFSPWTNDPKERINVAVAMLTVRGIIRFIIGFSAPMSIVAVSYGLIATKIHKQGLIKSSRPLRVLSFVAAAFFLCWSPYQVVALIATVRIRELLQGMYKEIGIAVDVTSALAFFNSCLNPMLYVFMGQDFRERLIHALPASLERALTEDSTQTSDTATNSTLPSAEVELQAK
Nature of the assay: Agonist activity at FPR1 in human neutrophiles assessed as induction of intracellular calcium flux by FLIPR3 calcium assay. It counts as functional, cell-based. (Calcium assays in cells follow changes in intracellular calcium, usually with a dye or a luminescent sensor.)

The target in assay [2] is T2, N-formyl peptide receptor 3 (Homo sapiens, UniProt P25089).
T2 sequence (P25089 whole entry): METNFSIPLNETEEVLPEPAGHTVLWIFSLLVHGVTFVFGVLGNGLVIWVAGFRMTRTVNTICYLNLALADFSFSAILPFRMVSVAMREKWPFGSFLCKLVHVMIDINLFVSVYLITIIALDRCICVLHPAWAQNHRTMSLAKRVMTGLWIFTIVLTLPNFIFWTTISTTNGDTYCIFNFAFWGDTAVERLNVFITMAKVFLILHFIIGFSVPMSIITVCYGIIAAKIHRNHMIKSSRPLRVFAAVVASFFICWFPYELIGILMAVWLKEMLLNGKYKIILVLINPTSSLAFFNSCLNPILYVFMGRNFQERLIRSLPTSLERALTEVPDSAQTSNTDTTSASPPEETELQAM
Nature of the assay: Agonist activity at FPRL2 expressed in human HL60 cells assessed as induction of intracellular calcium flux by FLIPR3 calcium assay. It counts as functional, cell-based. As to conditions: hl-60; call rule not given here. The gist of the method: (§1)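 HL-60 cells stably transfected with the receptor, grown in RPMI with 10% heat-inactivated FCS, 10 mM HEPES, antibiotics and G418 (1 mg/mL). They were then washed, resuspended in HBSS+ (2 × 10^5 cells/well) and read on a FlexStation II.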

The target in assay [3] is T3, fMet-Leu-Phe receptor (Homo sapiens) (UniProt P21462).
T3 sequence (whole entry): T1 sequence (P21462 whole entry)
Nature of the assay: Agonist activity at FPR1 expressed in human HL60 cells assessed as induction of intracellular calcium flux by FLIPR3 calcium assay relative to N-formyl-methionyl-leucyl-phenylalanine. As to conditions: HL-60. It counts as functional, cell-based.

In assay [4] the target is T1, fMet-Leu-Phe receptor. In words: Agonist activity at FPR1 expressed in human HL60 cells assessed as induction of intracellular calcium flux by FLIPR3 calcium assay. It counts as functional, cell-based, HL-60. In a few lines:
as §1

The target of assay [5] is T4, N-formyl peptide receptor 2 (Homo sapiens, UniProt P25090).
T4 sequence (P25090 whole entry): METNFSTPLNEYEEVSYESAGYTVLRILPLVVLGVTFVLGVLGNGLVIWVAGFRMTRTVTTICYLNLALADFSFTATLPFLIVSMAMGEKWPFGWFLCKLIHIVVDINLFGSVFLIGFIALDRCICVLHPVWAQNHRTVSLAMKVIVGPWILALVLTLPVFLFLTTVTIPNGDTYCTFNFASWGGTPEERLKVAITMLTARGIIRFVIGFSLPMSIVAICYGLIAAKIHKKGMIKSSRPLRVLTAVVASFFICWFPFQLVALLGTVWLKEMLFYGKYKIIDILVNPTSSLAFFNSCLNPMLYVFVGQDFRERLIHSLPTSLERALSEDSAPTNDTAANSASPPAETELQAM
Nature of the assay: Agonist activity at FPRL1 expressed in human HL60 cells assessed as induction of intracellular calcium flux by FLIPR3 calcium assay. It counts as functional, cell-based. Particulars: hl-60. The gist of the method: as §1

As to `COc1cccc(Cc2cc(C)nn(CC(=O)Nc3ccc4c(c3)OCO4)c2=O)c1`, the EC50 (in general, the concentration that produces a half-maximal response) in assay [1] is 3600 nM; in assay [2], “Not Active”; in assay [4] (read-out: EC50), 2300 nM; in assay [5], “Not Active”. Also, in assay [3], the Activity is 50%.
For `COc1cccc(Cc2cc(C)nn(CC(=O)c3ccc(Br)cc3)c2=O)c1`, the EC50 entry in assay [2], in assay [4] (hl-60) and in assay [5] was “Not Active” in each case.

These data come from ChEMBL document CHEMBL1152449, “6-methyl-2,4-disubstituted pyridazin-3(2H)-ones: a novel class of small-molecule agonists for formyl peptide receptors” (J Med Chem, 2009).
